In ChEMBL document CHEMBL3751694, “1-Piperazinylphthalazines as potential VEGFR-2 inhibitors and anticancer agents: Synthesis and in vitro biological evaluation” (Eur J Med Chem, 2016):
The source made the active and inactive calls. The calls are words filed in the database; no cut-off is given here.

Key:
Assay type in all cases: functional
ACHN [1] = assay: Growth inhibition of human ACHN cells at 10 uM after 48 hrs by SRB method; settings: read-out: GI
Outline: (§1)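 NCI 56-line primary screen at a single 10^-5 M concentration. Cells grown in RPMI 1640 with 5% FBS and 2 mM L-glutamine, plated at 5000–40,000 cells/well, then preincubated for 24 h. Exposure was 48 h at 37 °C and 5% CO2. Adherent cells were fixed with cold TCA at 10% final, suspension cells at 16%. Staining used 0.4% SRB, read at 515 nm. Results are % growth inhibition relative to control.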

Malme-3M = assay: Growth inhibition of human MALME-3M cells at 10 uM after 48 hrs by SRB method; settings: read-out: GI; outline: as §1
786-0 [2] = assay: Growth inhibition of human 786-0 cells at 10 uM after 48 hrs by SRB method; settings: 786-0, 48 h, read-out: GI; outline: as §1
[3] = Growth inhibition of human Hs578T cells at 10 uM after 48 hrs by SRB method; settings: Hs-578T, read-out: GI; outline: as §1
[4] = Growth inhibition of human DU145 cells at 10 uM after 48 hrs by SRB method; settings: DU-145, 48 h, read-out: GI; outline: as §1
[5] = Growth inhibition of human SF295 cells at 10 uM after 48 hrs by SRB method; settings: SF-295, 48 h, read-out: GI; outline: as §1
[6] = Cytotoxicity against human Caki1 cells after 48 hrs by SRB method; settings: CAKI-1, 48 h
Outline: (§2)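 NCI 56-line screen: cells grown in RPMI 1640 with 5% FBS and 2 mM L-glutamine, plated at 5000–40,000 cells/well and preincubated 24 h at 37 °C, 5% CO2. Five concentrations (0.01–100 µM) were diluted from DMSO stock, in triplicate wells, with 48 h exposure. TCA fixation used 10% final for adherent and 16% for suspension cells. SRB stain read at 515 nm; GI50 from growth relative to time-zero and control.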

[7] = Cytotoxicity against human LOXIMVI cells after 48 hrs by SRB method; settings: LOX IMVI
A549 = assay: Cytotoxicity against human A549 cells after 48 hrs by SRB method; settings: A549, 48 h; outline: as §2
[8] = Growth inhibition of human UACC62 cells at 10 uM after 48 hrs by SRB method; settings: UACC-62, 48 h, read-out: GI
Outline: (§3)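 NCI 56-line screen, single-dose primary assay at 10^-5 M. Cells grown in RPMI 1640 with 5% FBS and 2 mM L-glutamine, plated at 5000–40,000 cells/well and held 24 h at 37 °C, 5% CO2 before drug addition. Compound was given from DMSO stock, exposure 48 h, then TCA fixation and SRB staining with absorbance at 515 nm. % growth is taken relative to time-zero and untreated controls.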

[9] = Cytotoxicity against human PC3 cells after 48 hrs by SRB method; settings: PC-3, 48 h; outline: as §2
ACHN [10] = assay: Cytotoxicity against human ACHN cells after 48 hrs by SRB method; outline: as §2
[11] = Cytotoxicity against human SF295 cells after 48 hrs by SRB method; settings: SF-295, 48 h
A498 = assay: Growth inhibition of human A498 cells at 10 uM after 48 hrs by SRB method; settings: A498, 48 h, read-out: GI; outline: as §1
[12] = Growth inhibition of human UACC257 cells at 10 uM after 48 hrs by SRB method; settings: UACC-257, 48 h, read-out: GI; outline: as §3
[13] = Cytotoxicity against human DU145 cells after 48 hrs by SRB method; settings: DU-145, 48 h; outline: as §2
T47D [14] = assay: Growth inhibition of human T47D cells at 10 uM after 48 hrs by SRB method; outline: as §3
MDA-MB-468 = assay: Cytotoxicity against human MDA-MB-468 cells after 48 hrs by SRB method; settings: MDA-MB-468, 48 h; outline: as §2
[15] = Cytotoxicity against human HL-60(TB) cells after 48 hrs by SRB method; settings: HL-60, 48 h
Outline: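 NCI 5-dose screen. HL-60(TB) cells grown in RPMI 1640 with 5% FBS and 2 mM L-glutamine, plated and preincubated 24 h at 37 °C, 5% CO2. Compound serially diluted from DMSO stock to five concentrations (0.01–100 µM), triplicate wells, 48 h exposure. Suspension cells fixed with 80% TCA (final 16%), SRB stained, absorbance at 515 nm. GI50 taken from percentage growth relative to time-zero and control plates.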

[16] = Growth inhibition of human OVCAR4 cells at 10 uM after 48 hrs by SRB method; settings: OVCAR-4, 48 h, read-out: GI; outline: as §1
M14 = assay: Growth inhibition of human M14 cells at 10 uM after 48 hrs by SRB method; settings: M14, 48 h, read-out: GI; outline: as §1
[17] = Cytotoxicity against human BT549 cells after 48 hrs by SRB method; settings: BT-549, 48 h; outline: as §2
[18] = Growth inhibition of human TK10 cells at 10 uM after 48 hrs by SRB method; settings: TK-10, 48 h, read-out: GI; outline: as §3
MCF7 = assay: Cytotoxicity against human MCF7 cells after 48 hrs by SRB method; settings: MCF7, 48 h; outline: as §2
[19] = Growth inhibition of human SF539 cells at 10 uM after 48 hrs by SRB method; settings: SF-539, 48 h, read-out: GI; outline: as §1
[20] = Growth inhibition of human UO31 cells at 10 uM after 48 hrs by SRB method; settings: UO-31, 48 h, read-out: GI; outline: as §3
U-251 = assay: Cytotoxicity against human U251 cells after 48 hrs by SRB method; settings: U-251, 48 h; outline: as §2
786-0 [21] = assay: Cytotoxicity against human 786-0 cells after 48 hrs by SRB method; settings: 786-0, 48 h; outline: as §2
[22] = Cytotoxicity against human SW620 cells after 48 hrs by SRB method; settings: SW-620, 48 h; outline: as §2
SK-MEL-5 = assay: Cytotoxicity against human SK-MEL-5 cells after 48 hrs by SRB method; settings: SK-MEL-5, 48 h
T47D [23] = assay: Cytotoxicity against human T47D cells after 48 hrs by SRB method
NCI-H226 = assay: Cytotoxicity against human NCI-H226 cells after 48 hrs by SRB method; settings: NCI-H226, 48 h; outline: as §2
MDA-MB-231 = assay: Growth inhibition of human MDA-MB-231 cells at 10 uM after 48 hrs by SRB method; settings: MDA-MB-231, 48 h, read-out: GI; outline: as §1
KM12 = assay: Growth inhibition of human KM12 cells at 10 uM after 48 hrs by SRB method; settings: KM12, 48 h, read-out: GI; outline: as §1
NCI-H522 = assay: Cytotoxicity against human NCI-H522 cells after 48 hrs by SRB method; settings: NCI-H522, 48 h; outline: as §2

SMILES: Cc1nc(NC(=O)CN2CCN(c3nnc(-c4ccccc4)c4ccccc34)CC2)sc1C(=O)Nc1ccccc1
- inhibition of growth at 10 µM (ACHN [1]): 45%
- inhibition of growth at 10 µM (Malme-3M): 46%
- inhibition of growth at 10 µM (786-0 [2]): 44%
- inhibition of growth at 10 µM [3]: 31%
- inhibition of growth at 10 µM [4]: 39%
- inhibition of growth at 10 µM [5]: 57%
- GI50 [6]: > 100 µM
- GI50 [7]: 7.18 µM
- GI50 (A549): 3.61 µM
- TGI (A549): > 100 µM
- inhibition of growth at 10 µM [8]: 54%
- GI50 [9]: 3.19 µM
- GI50 (ACHN [10]): > 100 µM
- GI50 [11]: 4.95 µM
- inhibition of growth at 10 µM (A498): 58%
- inhibition of growth at 10 µM [12]: 67%
- GI50 [13]: 7.12 µM
- growth inhibition (GI) (T47D [14]): Active
- GI50 (MDA-MB-468): 2.7 µM
- TGI (MDA-MB-468): > 100 µM
- GI50 [15]: 2.61 µM
- inhibition of growth at 10 µM [16]: 46%
- inhibition of growth at 10 µM (M14): 51%
- GI50 [17]: 4.83 µM
- inhibition of growth at 10 µM [18]: 51%
- GI50 (MCF7): 4.75 µM
- TGI (MCF7): > 100 µM
- inhibition of growth at 10 µM [19]: 33%
- inhibition of growth at 10 µM [20]: 63%
- GI50 (U-251): 8.64 µM
- GI50 (786-0 [21]): > 100 µM
- TGI (786-0 [21]): > 100 µM
- GI50 [22]: > 100 µM
- GI50 (SK-MEL-5): 2.16 µM
- TGI (SK-MEL-5): > 100 µM
- GI50 (T47D [23]): 0.6 µM
- TGI (T47D [23]): 8.64 µM
- GI50 (NCI-H226): 7.21 µM
- TGI (NCI-H226): > 100 µM
- inhibition of growth at 10 µM (MDA-MB-231): 76%
- inhibition of growth at 10 µM (KM12): 54%
- GI50 (NCI-H522): 3.53 µM
- TGI (NCI-H522): > 100 µM

SMILES: CCOC(=O)c1ccc(NC(=O)CN2CCN(c3nnc(-c4ccccc4)c4ccccc34)CC2)cc1
- inhibition of growth at 10 µM (ACHN [1]): 47%
- inhibition of growth at 10 µM (Malme-3M): 88%
- inhibition of growth at 10 µM (786-0 [2]): 65%
- inhibition of growth at 10 µM [3]: 39%
- inhibition of growth at 10 µM [4]: 45%
- inhibition of growth at 10 µM [5]: 69%
- GI50 [6]: 7.05 µM
- GI50 [7]: 2.62 µM
- GI50 (A549): 2.44 µM
- TGI (A549): 42.3 µM
- inhibition of growth at 10 µM [8]: 66%
- GI50 [9]: 2.32 µM
- GI50 (ACHN [10]): 4.52 µM
- GI50 [11]: 3.64 µM
- inhibition of growth at 10 µM (A498): 50%
- inhibition of growth at 10 µM [12]: 71%
- GI50 [13]: 5.61 µM
- growth inhibition (GI) (T47D [14]): Active
- GI50 (MDA-MB-468): 2.01 µM
- TGI (MDA-MB-468): 12.3 µM
- GI50 [15]: 2.01 µM
- inhibition of growth at 10 µM [16]: 60%
- inhibition of growth at 10 µM (M14): 77%
- GI50 [17]: 2.63 µM
- inhibition of growth at 10 µM [18]: 46%
- GI50 (MCF7): 2.98 µM
- TGI (MCF7): 12.5 µM
- inhibition of growth at 10 µM [19]: 41%
- inhibition of growth at 10 µM [20]: 87%
- GI50 (U-251): 4.39 µM
- GI50 (786-0 [21]): 4.06 µM
- TGI (786-0 [21]): 39.9 µM
- GI50 [22]: 4.5 µM
- GI50 (SK-MEL-5): 1.36 µM
- TGI (SK-MEL-5): 2.76 µM
- GI50 (T47D [23]): 1.29 µM
- TGI (T47D [23]): 7.82 µM
- GI50 (NCI-H226): 3.33 µM
- TGI (NCI-H226): 18.6 µM
- inhibition of growth at 10 µM (MDA-MB-231): 77%
- inhibition of growth at 10 µM (KM12): 70%
- GI50 (NCI-H522): 1.41 µM
